According to ChEMBL document CHEMBL4513216, “Probing the Open Global Health Chemical Diversity Library for Multistage-Active Starting Points for Next-Generation Antimalarials” (ACS Infect Dis, 2020):

Assay: Toxicity liver stage against HepG2, at 10uM
Assay type: cell-based
Set-up: test concentration 10 uM, cell line HepG2-A16-CD81EGFP
Conditions: human, HepG2-A16-CD81EGFP cells; read-out: INHIBITION
In short: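 Uninfected HepG2-A16-CD81EGFP cells, 3 × 10^3 per well, 1536-well, plated on prespotted compound at 10 μM final, parasite-free screening media added to match infected plates; puromycin 10 μM positive, DMSO 0.5% negative; run in parallel with 48 h PbLuc assay at 37 °C, 5% CO2; viability by CellTiter-Glo luminescence, normalized to controls.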

CC(O)c1cccc(N2CCC3(CC2)Nc2ccccc2NC3=O)n1 (configuration not stated)
cytotoxicity at 10 µM: -10.6%

O=C(COCc1ccccc1Cl)N1CCCC(n2ccnc2)C1 (configuration not stated)
cytotoxicity at 10 µM: -25.1%

COCCN1CCC(NCc2c(F)cccc2F)C1 (configuration not stated)
cytotoxicity at 10 µM: -5.95%

CCCC(O)CN1CC(C)(C)CN(C(=O)c2ccc(Cl)cc2)CC1=O (configuration not stated)
cytotoxicity at 10 µM: 2.78%

NC(=O)C1CCCN(c2ccc(CNC(=O)c3cc[nH]n3)cc2)C1 (configuration not stated)
cytotoxicity at 10 µM: -3.9%

COc1ccc(NC(C)c2nnnn2-c2ccccc2)cc1F (configuration not stated)
cytotoxicity at 10 µM: 12.1%

O=C(NCCNc1ncccn1)N1CCSCC1
cytotoxicity at 10 µM: -8.26%

CN1CCN(C(=O)[C@H]2CC[C@@H]3[C@@H](CCN3Cc3nccs3)O2)CC1
cytotoxicity at 10 µM: 5.41%

Cc1ccnn1CCC(=O)N1CCCC[C@]2(C)NC(=O)CCC[C@H]12
cytotoxicity at 10 µM: -0.822%

CS(=O)(=O)c1ccc(CNC2CCCN(c3cccnn3)C2)cc1 (configuration not stated)
cytotoxicity at 10 µM: 1.3%

Cc1nnc(SCC(=O)NCc2ccc3c(c2)CCC(=O)N3)n1C
cytotoxicity at 10 µM: 9.73%

CCOCCCNC(=O)Cc1cccs1
cytotoxicity at 10 µM: -10.2%

COc1ccccc1-n1nc(CC(C)C)nc1Cc1nnc(N)s1
cytotoxicity at 10 µM: 6.17%

CN(Cc1cccs1)C(=O)CS(=O)(=O)Cc1ccc(Cl)c(Cl)c1
cytotoxicity at 10 µM: 0.866%

COc1ccc2c(c1)C1(CCN(Cc3cccnc3)CC1)N(C)CC2
cytotoxicity at 10 µM: -161%

O=C(c1cc(F)ccc1Br)N1CCN(C(=O)C2CC2)CC1
cytotoxicity at 10 µM: 4.9%

CCC1=N[C@@]2(CC[C@@H]3CN(C(=O)NCC4CCCCC4)C[C@@H]32)C(=O)N1
cytotoxicity at 10 µM: -70.2%

O=S(=O)(NCCNc1cc(-n2cccc2)ncn1)c1cccs1
cytotoxicity at 10 µM: -0.582%

CC(C)n1ccnc1CN1CCCN(C(=O)CC2CCCO2)CC1 (configuration not stated)
cytotoxicity at 10 µM: -12.8%

Cc1ccc(-n2cc3[nH]c(=O)n(C(C)C)n3c2=O)cc1
cytotoxicity at 10 µM: -8.9%

Cc1cc(N2CCN(Cc3cn(C)nc3C)CC2)cc(C2CCNC2)n1 (configuration not stated)
cytotoxicity at 10 µM: 0.39%

Cc1nc(C)n(C2CCCN(C(=O)c3cc4ccccc4n3C)C2)n1 (configuration not stated)
cytotoxicity at 10 µM: -4.5%

CCOC(C)c1nc(CN2CCC(CNC(C)=O)CC2)cs1 (configuration not stated)
cytotoxicity at 10 µM: -15%

CC(C)S(=O)(=O)N1CCCC(c2cccc(C(=O)O)c2)C1 (configuration not stated)
cytotoxicity at 10 µM: -2.18%

CNc1nc2cn(CCc3ccccc3)c(=O)c-2c[nH]1
cytotoxicity at 10 µM: 7.77%

CC(c1cccc(F)c1)N1CCN(Cc2nccn2C)CC1 (configuration not stated)
cytotoxicity at 10 µM: -7.81%

CC1CCN(CCNC(=O)C2CCN(C(=O)NC(C)C)CC2)CC1
cytotoxicity at 10 µM: 8.21%

CNc1nccnc1C1CN(C(=O)c2cc[nH]n2)CCO1 (configuration not stated)
cytotoxicity at 10 µM: -12.3%

CCN(C(c1cccnc1)c1ccc(F)c(F)c1)S(C)(=O)=O (configuration not stated)
cytotoxicity at 10 µM: -0.69%

Cn1ccc(CS(=O)(=O)Cc2cccc(F)c2)cc1=O
cytotoxicity at 10 µM: 6.83%

COc1cccc(NC(=O)NCC(O)c2ccc(F)cc2F)c1 (configuration not stated)
cytotoxicity at 10 µM: -1.43%

Cc1ncncc1C(=O)N1CCCN(Cc2ncc(Cl)n2C)CC1
cytotoxicity at 10 µM: 6.45%

COCC(=O)N1CCC2(CC1)CC(=O)N(Cc1ccc(Cl)cc1)C2
cytotoxicity at 10 µM: 0.96%

OC1(CNCCc2nc(Cc3ccccc3)no2)CNCCOC1 (configuration not stated)
cytotoxicity at 10 µM: 4.43%

CC1CN(C)CCN1Cc1cccc(C(=O)N(C)C)c1 (configuration not stated)
cytotoxicity at 10 µM: -0.192%

CCCS(=O)(=O)N1CCc2c(COCC)cncc2C1
cytotoxicity at 10 µM: 8.76%

CN(CCCOc1ccccc1)Cc1nccn1C
cytotoxicity at 10 µM: 2.07%

Cn1cnc(S(=O)(=O)N2CCSC3(CCCCC3)C2)c1
cytotoxicity at 10 µM: -5.95%

Cc1noc(CNc2cc3c(cc2Cl)OCCCO3)n1
cytotoxicity at 10 µM: -1.49%

CCCNC(=O)C1(CC2CC(c3ccccc3OC)=NO2)CCOCC1 (configuration not stated)
cytotoxicity at 10 µM: 21.8%

COC(=O)C1CN(Cc2ccccc2C(C)(C)C#N)CCO1 (configuration not stated)
cytotoxicity at 10 µM: -1.78%

CCOC(=O)CCNC(=O)N1CCOC(Cc2cccc(OC)c2)C1 (configuration not stated)
cytotoxicity at 10 µM: -1.13%

CC(C)N1CCN(C(=O)c2[nH]nnc2Nc2ccccc2F)CC1
cytotoxicity at 10 µM: 6.36%

c1cnc(N2C[C@H]3CCC[C@@H](CN4CCCC4)[C@H]3C2)nc1
cytotoxicity at 10 µM: -4.22%

Cc1cc(C)c(CNc2cnn(CC(O)CN(C)C)c2)c(C)c1 (configuration not stated)
cytotoxicity at 10 µM: 15%

CCn1nc(CC(C)C)cc1C(=O)N1CCCC(C#N)C1 (configuration not stated)
cytotoxicity at 10 µM: -8.2%

CC(C)N(CC(=O)O)Cc1cccc(Br)c1
cytotoxicity at 10 µM: -8.67%

Cc1cc2c(=O)n3c(nc2s1)CCN(Cc1cncn1C)CC3
cytotoxicity at 10 µM: -14.2%

CC(C)CCN(C(=O)c1nc(S(C)(=O)=O)n2ccccc12)C1CC1
cytotoxicity at 10 µM: -2.63%

CC(C)=CCC1(C(=O)O)CCCN(c2ccnc(N)n2)C1 (configuration not stated)
cytotoxicity at 10 µM: -13.7%

CC(C)NC(=O)CC(C)NCc1cc(Cl)ccc1F (configuration not stated)
cytotoxicity at 10 µM: -40%

CCOC(=O)c1nnc2ccccc2c1N1CCN(C(C)C)CC1
cytotoxicity at 10 µM: -1.54%

CC(=O)N1CCN(c2cc(C)ncn2)CC(CO)C1 (configuration not stated)
cytotoxicity at 10 µM: 2.94%

Cc1nnc(N2C[C@@H](OCCCn3cccn3)[C@H]3OCCC[C@H]32)s1
cytotoxicity at 10 µM: -8.19%

CN(C)CC(=O)N1Cc2nc(C(=O)NCc3ccccc3)oc2C1
cytotoxicity at 10 µM: -81.5%

CCS(=O)(=O)N1CCC(CSc2ccccc2)C1 (configuration not stated)
cytotoxicity at 10 µM: 2.42%

O=C(CN1C(=O)CCNC1=O)N1CCOC(c2ccc(F)cc2)C1 (configuration not stated)
cytotoxicity at 10 µM: 5.11%

N#Cc1ccc(C(=O)NS(=O)(=O)c2ccc(C#N)c(Cl)c2)cc1
cytotoxicity at 10 µM: 5.44%

COc1ccc(C(C(=O)O)N2CCC(Cn3cccn3)CC2)cc1F (configuration not stated)
cytotoxicity at 10 µM: 1.81%

COc1cc(-c2cnnc(NCCCOC(C)C)n2)cc(OC)c1OC
cytotoxicity at 10 µM: 3.51%

O=C(Nc1nccs1)NC1CCN(Cc2ccccc2)CC1
cytotoxicity at 10 µM: -7.07%

c1cnn(C2CN(Cc3nc(-c4ccsc4)no3)C2)c1
cytotoxicity at 10 µM: -12.2%

O=C(NCC(c1cccs1)N1CCOCC1)c1ccc(F)cc1Cl (configuration not stated)
cytotoxicity at 10 µM: -2.27%

CN(C)c1ncccc1CNC(=O)NCc1ccco1
cytotoxicity at 10 µM: -3.26%

CN(CCc1cnn(C)c1)C(=O)C(c1ccccc1F)N(C)C (configuration not stated)
cytotoxicity at 10 µM: 3.11%

O=C(NCCc1ccccc1)C1CCN(C(=O)Cn2cncn2)C1 (configuration not stated)
cytotoxicity at 10 µM: 2.55%

Cc1cc(C)n(CC2CCCCN2CC(=O)NC2CCOCC2)n1 (configuration not stated)
cytotoxicity at 10 µM: -9.01%

O=C(c1ccccn1)N1CC[C@H]2[C@H]1CCN2S(=O)(=O)C1CC1
cytotoxicity at 10 µM: -123%

CCNC(=O)[C@@H]1CCCN1[C@@H](C(=O)NC)c1ccccc1OC
cytotoxicity at 10 µM: -4.51%

NS(=O)(=O)c1cccnc1NCc1ccco1
cytotoxicity at 10 µM: -8.21%

c1cncc(C[C@@H]2CC[C@H](CN3CCCOCC3)O2)c1
cytotoxicity at 10 µM: 2.13%

CCNC(=O)c1ccc(NC2CCOC3(CCCCC3)C2)nn1 (configuration not stated)
cytotoxicity at 10 µM: -3%

CN(Cc1nc(C(F)(F)F)cs1)C(=O)CCc1cccnc1
cytotoxicity at 10 µM: 9.75%

Cc1nc(C(=O)N(Cc2c(C)nn(C)c2C)C(C)C)cs1
cytotoxicity at 10 µM: 3.57%

O=C(CC1CC2(CCN(CC3CC3)CC2)Oc2ccccc21)NC1CC1 (configuration not stated)
cytotoxicity at 10 µM: 8.5%

COCc1cnc2n1CCN(C(=O)c1cc3ccccc3o1)C2C (configuration not stated)
cytotoxicity at 10 µM: -105%

O=C(Nc1ccc(S(=O)(=O)Nc2c(F)cccc2F)cc1)N1CCCC1
cytotoxicity at 10 µM: 5.66%

CC1CN(C)CCN1Cc1cccc(C(=O)NCc2ccco2)c1 (configuration not stated)
cytotoxicity at 10 µM: 3.33%

CC(C)CN1CC(C(=O)N(C)CCc2cn[nH]c2)CC1=O (configuration not stated)
cytotoxicity at 10 µM: -4.1%

Cc1cnn(C2CCCN(C(=O)c3ccc(C(N)=O)cn3)C2)c1 (configuration not stated)
cytotoxicity at 10 µM: -7.35%

COc1cccc(N2CCN(C(=O)c3noc4c3CCCC4)CC2)c1
cytotoxicity at 10 µM: 11.7%

Cn1nc2c(cc1=O)CN(Cc1nnc(C3CC3)o1)CC2
cytotoxicity at 10 µM: 4.28%

COc1ccc(C(C(=O)O)N2CCCN(C3CCCCC3)CC2)cn1 (configuration not stated)
cytotoxicity at 10 µM: 13.3%

CCCn1nc(C(=O)N(C)Cc2nnc3n2CCC3)ccc1=O
cytotoxicity at 10 µM: 1.77%

Oc1ccc(N2CCN(Cc3ccc(F)cc3Br)CC2)cc1
cytotoxicity at 10 µM: -13.2%

CC[C@@H]1N(Cc2ccccn2)CCC[C@]12CCC(=O)N2CCOC
cytotoxicity at 10 µM: 8.01%

CSCC(C)(O)CNC(=O)c1ccc(Br)cc1F (configuration not stated)
cytotoxicity at 10 µM: 0.537%

COC(=O)N1CCC(CNS(=O)(=O)c2cnn(C)c2)CC1
cytotoxicity at 10 µM: -9.03%

CN(CC(=O)Nc1ccccc1)C(=O)CN(C)c1ccc(Cl)cn1
cytotoxicity at 10 µM: -1.83%

Cc1ccc(C(=O)Nc2ccc(N3CCCC3)cn2)cc1C
cytotoxicity at 10 µM: 26.9%

CCS(=O)(=O)N1CCOC2(CCCN(Cc3ccccn3)C2)C1 (configuration not stated)
cytotoxicity at 10 µM: 5.86%

CC(Sc1nnnn1C1CCOCC1)C(=O)NC1CCCCC1 (configuration not stated)
cytotoxicity at 10 µM: 18.3%

CCOc1ncccc1C(=O)N1CCCCC1c1nccs1 (configuration not stated)
cytotoxicity at 10 µM: -8.7%

OC(CN1CCN(c2ncccn2)CC1)c1cccc(F)c1 (configuration not stated)
cytotoxicity at 10 µM: 2.4%

Cc1cc(C[C@@H]2CCC[C@H]2NCc2ccccc2F)on1
cytotoxicity at 10 µM: -6.19%

CN(C)S(=O)(=O)N1CCCC(c2cccc(Cc3ccccc3)n2)C1 (configuration not stated)
cytotoxicity at 10 µM: 20.5%

CS(=O)(=O)N1CCC2(CC1)CC(NCc1ccco1)c1ccccc12 (configuration not stated)
cytotoxicity at 10 µM: -110%

Cc1ccc(-c2ccnc(N[C@H]3COC[C@@H]3N3CCCCC3)n2)c(C)n1
cytotoxicity at 10 µM: 3.46%

CC(C)n1cnnc1C1CCCN(C(=O)COCc2ccccc2)C1 (configuration not stated)
cytotoxicity at 10 µM: -20.3%

CC(C)(C)NC(=O)CN1CCCN(Cc2ccc(C#N)cc2)CC1
cytotoxicity at 10 µM: -4.78%

CCOCc1nn(CC2CC2)c2c1CN(Cc1ccco1)CC2
cytotoxicity at 10 µM: 2.7%

Cc1cc(CNC(=O)c2cccs2)ccc1S(C)(=O)=O
cytotoxicity at 10 µM: 3.38%

CCc1nccn1C1CCCN(C(=O)c2ccc3c(c2)nnn3C)C1 (configuration not stated)
cytotoxicity at 10 µM: -10.6%

Cc1cc(C)n(CC2CN(CC(=O)Nc3cccnc3)CCO2)n1 (configuration not stated)
cytotoxicity at 10 µM: -3.1%

Cn1cc(N2C[C@@H]3CN(Cc4ccoc4)C[C@@H]3C2=O)cn1
cytotoxicity at 10 µM: -2.93%

CCN(CC1CCCO1)C(=O)Nc1ccc(OC)c(C)c1 (configuration not stated)
cytotoxicity at 10 µM: -12.9%

CCN1CCOCC12CCN(c1ccc(C#N)cc1)CC2
cytotoxicity at 10 µM: -6.93%

CC(=O)NCC(=O)N1Cc2cc(-c3cc[nH]n3)ccc2C1c1cnco1 (configuration not stated)
cytotoxicity at 10 µM: 13.5%

CCOCC(=O)NCCn1ccc(-c2ccccn2)n1
cytotoxicity at 10 µM: 11.4%

O=C(Nc1cccc(CN2CCOC2=O)c1)N1CCSCC1
cytotoxicity at 10 µM: -11.3%

CCc1nc(C2CCCN2c2ncc(C(N)=O)cc2Cl)no1 (configuration not stated)
cytotoxicity at 10 µM: -3.99%

CN(Cc1ccon1)CC1CCOc2ccccc2C1 (configuration not stated)
cytotoxicity at 10 µM: -6.95%
